Source: ChEMBL document CHEMBL4138242, “Synthesis and antibacterial evaluation of novel cationic chalcone derivatives possessing broad spectrum antibacterial activity” (Eur J Med Chem, 2018)
Calls of active or inactive are those of the source. No cut-off for these calls is given here.

Legend:
[1] = tested on: Staphylococcus aureus; test: Antibacterial activity against Staphylococcus aureus ATCC 29213 after 16 to 20 hrs by broth microdilution method; type: functional
Outline: (§1)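 Broth microdilution per CLSI. Bacteria grown 4-6 h (about 10⁸ CFU/mL), then diluted to about 10⁶ CFU/mL. Medium: Mueller-Hinton broth, except Luria-Bertani broth for E. coli. Compounds in sterile water, twofold series 256-0.5 µg/mL, mixed 1:1 with inoculum, 37 °C for 16-20 h. MIC is the lowest concentration without visible growth. Duplicate wells; experiment repeated at least twice.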

[2] = tested on: Enterococcus faecalis; test: Antibacterial activity against Enterococcus faecalis ATCC 29212 after 16 to 20 hrs by broth microdilution method; type: functional; outline: as §1
[3] = tested on: Escherichia coli; test: Antibacterial activity against Escherichia coli ATCC 25922 after 16 to 20 hrs by broth microdilution method; type: functional; outline: as §1
[4] = tested on: Salmonella enterica; test: Antibacterial activity against Salmonella enterica ATCC 13076 after 16 to 20 hrs by broth microdilution method; type: functional; outline: as §1
[5] = Hemolytic activity in sheep RBC after 1 hr; type: ADME, cell-based, Ovis aries, Erythrocyte; details: sheep red blood cells (erythrocytes)
Outline: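 Sheep red blood cells (150 µL suspension) mixed with 50 µL of compound dilutions (5120-10 µg/mL), 1 h at 37 °C, then centrifuged. Supernatant read at 540 nm. Percent hemolysis calculated relative to RBC-only control (0%) and 0.1% Triton X-100 (100%).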

[6] = tested on: Staphylococcus aureus; test: Antibacterial activity against methicillin-resistant Staphylococcus aureus clinical isolate 1105183 cono7 after 16 to 20 hrs by broth microdilution method; type: functional
Outline: (§2)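 CLSI broth microdilution in Mueller-Hinton broth. A 4-6 h culture was diluted to about 10⁶ CFU/mL and mixed 1:1 with compound dilutions prepared at 256 to 0.5 µg/mL from aqueous stocks. Plates were incubated at 37 °C for 16-20 h and read visually for MIC. Each concentration was run in duplicate, and the experiment was repeated at least twice. Vancomycin and meropenem were comparators.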

[7] = tested on: Staphylococcus aureus; test: Antibacterial activity against methicillin-resistant Staphylococcus aureus clinical isolate 20130911034sau after 16 to 20 hrs by broth microdilution method; type: functional; outline: as §2
[8] = tested on: Staphylococcus aureus; test: Antibacterial activity against methicillin-resistant Staphylococcus aureus clinical isolate 0831010 after 16 to 20 hrs by broth microdilution method; type: functional; outline: as §2
[9] = tested on: Staphylococcus aureus; test: Antibacterial activity against methicillin-resistant Staphylococcus aureus clinical isolate 1104060 after 16 to 20 hrs by broth microdilution method; type: functional; outline: as §2
[10] = tested on: Staphylococcus aureus; test: Antibacterial activity against methicillin-resistant Staphylococcus aureus clinical isolate 20131012632sau after 16 to 20 hrs by broth microdilution method; type: functional; outline: as §2
[11] = tested on: Staphylococcus aureus; test: Antibacterial activity against methicillin-resistant Staphylococcus aureus clinical isolate 1207007 after 16 to 20 hrs by broth microdilution method; type: functional; outline: as §2
[12] = tested on: Staphylococcus aureus; test: Antibacterial activity against methicillin-resistant Staphylococcus aureus clinical isolate 1-may after 16 to 20 hrs by broth microdilution method; type: functional; outline: as §2
[13] = tested on: Staphylococcus aureus; test: Antibacterial activity against methicillin-resistant Staphylococcus aureus clinical isolate 0906202 after 16 to 20 hrs by broth microdilution method; type: functional; outline: as §2
[14] = tested on: Staphylococcus aureus; test: Antibacterial activity against methicillin-resistant Staphylococcus aureus clinical isolate 1208143 after 16 to 20 hrs by broth microdilution method; type: functional; outline: as §2
[15] = tested on: Escherichia coli; test: Disruption of 72 hrs cultured Escherichia coli ATCC 25922 biofilm assessed as decrease in cell viability in biofilm after 24 hrs by crystal violet staining-based assay; type: functional, organism-based
[16] = tested on: Staphylococcus aureus; test: Bactericidal activity against methicillin-resistant Staphylococcus aureus in presence of 50% sheep serum after 20 to 24 hrs; type: functional; details: read-out: MBC99.9
Outline: (§3)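 MRSA at 10⁵ CFU/mL in 50% MHB plus 50% sheep serum, plasma or defibrinated blood; serum and plasma were obtained by centrifugation at 3,500 rpm for 10 min. Aqueous dilutions prepared at 512-4 µg/mL were added 1:3 to the suspension and incubated for 20-24 h at 37 °C. Well contents (20 µL) were plated on MHA for 20-24 h, and MBC was the concentration giving no colonies.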

[17] = tested on: Staphylococcus aureus; test: Bactericidal activity against methicillin-resistant Staphylococcus aureus in presence of 50% sheep blood after 20 to 24 hrs; type: functional; details: read-out: MBC99.9; outline: as §3
[18] = tested on: Staphylococcus aureus; test: Ratio of MBC99.9 for methicillin-resistant Staphylococcus aureus in presence of 50% sheep serum to MBC99.9 for methicillin-resistant Staphylococcus aureus ATCC 29213 in presence of 50% sheep plasma; type: functional; outline: as §3
[19] = tested on: Staphylococcus aureus; test: Bactericidal activity against Staphylococcus aureus ATCC 29213 at 6 times MIC after 3 hrs by time-kill assay (reference value: 10^6.1 CFU/ml); type: functional
Outline: (§4)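 Overnight cultures diluted 1:10,000 in MHB and grown at 37 °C, 225 rpm, for 2 h (early exponential) or 5 h (late exponential). Cells exposed to compound at 6× or 8× MIC in tubes at 37 °C, 225 rpm. At intervals, aliquots were spun, resuspended in PBS, tenfold diluted, plated on MHA overnight at 37 °C and counted as CFU/mL. Biological replicates.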

[20] = tested on: Escherichia coli; test: Bactericidal activity against Escherichia coli ATCC 25922 at 6 to 8 times MIC after 6 hrs by time-kill assay; type: functional, organism-based; outline: as §4
[21] = tested on: Staphylococcus aureus; test: Induction of cytoplasmic membrane depolarization in Staphylococcus aureus ATCC 29213 at 10 to 20 ug/ml measured every 2 mins for 12 mins by DiSC35 dye-based fluorescence assay; type: functional, organism-based
Outline: (§5)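 Mid-log cells (~10⁸ CFU/mL) were suspended in PBS (S. aureus) or HEPES/glucose/KCl with EDTA (E. coli). They were preloaded with DiSC3(5) for 30 min (S. aureus) or 40 min (E. coli), and baseline fluorescence was read for 8 min. Compound was added to 20 µg/mL final, and fluorescence (ex 622/em 670 nm) was read every 2 min for 12 min. Water served as control.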

[22] = tested on: Escherichia coli; test: Induction of cytoplasmic membrane depolarization in Escherichia coli ATCC 25922 at 10 to 20 ug/ml measured every 2 mins for 12 mins by DiSC35 dye-based fluorescence assay; type: functional, organism-based; outline: as §5
[23] = tested on: Staphylococcus aureus; test: Induction of inner membrane permeabilization in Staphylococcus aureus ATCC 29213 at 10 to 20 ug/ml measured every 2 mins for 12 mins by propidium iodide staining-based fluorescence assay; type: functional, organism-based
Outline: (§6)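 Mid-log cells (~10⁸ CFU/mL) were suspended in PBS (S. aureus) or HEPES/glucose/KCl (E. coli). They were preincubated with propidium iodide for 30 min (S. aureus) or 40 min (E. coli), and baseline fluorescence was read for 8 min. Compound was added to 20 µg/mL final, and fluorescence (ex 535/em 617 nm) was read every 2 min for 12 min.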

[24] = tested on: Escherichia coli; test: Induction of inner membrane permeabilization in Escherichia coli ATCC 25922 at 10 to 20 ug/ml measured every 2 mins for 12 mins by propidium iodide staining-based fluorescence assay; type: functional, organism-based; outline: as §6
[25] = tested on: HeLa; test: Cytotoxicity against human HeLa cells assessed as effect on cell morphology at 2 to 4 times MIC after 24 hrs by electron scanning microscopic method; type: cell-based
Outline: (§7)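 HeLa cells in DMEM with 10% FBS (37 °C, 5% CO₂), seeded in 12-well plates and left to adhere overnight. Treated 24 h with compound at 2× and 4× MIC; untreated and 0.1% Triton X-100 controls. Cells washed with PBS and imaged for morphology. For live/dead imaging, stained with 2 µM calcein AM and 4.5 µM PI for 15 min at 37 °C.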

[26] = tested on: HeLa; test: Cytotoxicity against human HeLa cells at 2 to 4 times MIC after 24 hrs by calcein AM/propidium iodide staining-based fluorescence microscopic method; type: cell-based; outline: as §7

Structure (SMILES): CCCCCCCC[N+](C)(C)CC(=O)Nc1ccc(C(=O)/C=C/c2ccccc2)cc1.[Cl-]
- MIC [1]: 1 µg/mL
- MIC [2]: 1 µg/mL
- MIC [3]: 2 µg/mL
- MIC [4]: 4 µg/mL
- HC50 at 1 h [5]: 228 µg/mL
- MIC [6]: 1 µg/mL
- MIC [7]: 0.5 µg/mL
- MIC [8]: 1 µg/mL
- MIC [9]: 8 µg/mL
- MIC [10]: 4 µg/mL
- MIC [11]: 0.5 µg/mL
- MIC [12]: 1 µg/mL
- MIC [13]: 4 µg/mL
- MIC [14]: 2 µg/mL
- Activity [15]: Active
- MBC [16]: 32 µg/mL
- MBC [17]: 128 µg/mL
- Ratio [18]: 2
- Activity [19]: 1 CFU/ml
- Activity [20]: Active
- Activity [21]: Active
- Activity [22]: Active
- Activity [23]: Active
- Activity [24]: Active
- Activity [25]: Non-Toxic
- Activity [26]: Toxic
